Assay results published in ChEMBL document CHEMBL1833921, “Synthesis and biological evaluation of phenstatin metabolites” (Bioorg Med Chem, 2011).
pIC50: −log10 of the molar value.

Tests used:
[1] = test system: MDA-MB-468; experiment: Cytotoxicity against human MDA-MB-468 cells after 48 hrs by sulforhodamine B assay; format: functional; conditions: MDA-MB-468, 48 h
[2] = test system: Hs-578T; experiment: Cytotoxicity against human HS578T cells after 48 hrs by sulforhodamine B assay; format: functional
[3] = test system: MDA-MB-231; experiment: Cytotoxicity against human MDA-MB-231/ATCC cells after 48 hrs by sulforhodamine B assay; format: functional; conditions: MDA-MB-231, 48 h
[4] = test system: MCF7; experiment: Cytotoxicity against human MCF7 cells after 48 hrs by sulforhodamine B assay; format: functional; conditions: MCF7, 48 h
[5] = test system: SF-539; experiment: Cytotoxicity against human SF539 cells after 48 hrs by sulforhodamine B assay; format: functional; conditions: SF-539, 48 h
[6] = test system: SF-295; experiment: Cytotoxicity against human SF295 cells after 48 hrs by sulforhodamine B assay; format: functional; conditions: SF-295, 48 h
[7] = test system: DU-145; experiment: Cytotoxicity against human DU145 cells after 48 hrs by sulforhodamine B assay; format: functional; conditions: DU-145, 48 h
[8] = test system: UO-31; experiment: Cytotoxicity against human UO31 cells after 48 hrs by sulforhodamine B assay; format: functional; conditions: UO-31, 48 h
[9] = test system: SN12C; experiment: Cytotoxicity against human SN12C cells after 48 hrs by sulforhodamine B assay; format: functional
[10] = test system: RXF 393; experiment: Cytotoxicity against human RXF393 cells after 48 hrs by sulforhodamine B assay; format: functional; conditions: RXF 393, 48 h
[11] = test system: CAKI-1; experiment: Cytotoxicity against human Caki1 cells after 48 hrs by sulforhodamine B assay; format: functional; conditions: CAKI-1, 48 h
[12] = test system: A498; experiment: Cytotoxicity against human A498 cells after 48 hrs by sulforhodamine B assay; format: functional; conditions: A498, 48 h
[13] = test system: SK-OV-3; experiment: Cytotoxicity against human SKOV3 cells after 48 hrs by sulforhodamine B assay; format: functional; conditions: SK-OV-3, 48 h
[14] = test system: NCI/ADR-RES; experiment: Cytotoxicity against human NCI/ADR-RES cells after 48 hrs by sulforhodamine B assay; format: functional
[15] = test system: OVCAR-5; experiment: Cytotoxicity against human OVCAR5 cells after 48 hrs by sulforhodamine B assay; format: functional; conditions: OVCAR-5, 48 h
[16] = test system: OVCAR-4; experiment: Cytotoxicity against human OVCAR4 cells after 48 hrs by sulforhodamine B assay; format: functional; conditions: OVCAR-4, 48 h
[17] = test system: OVCAR-3; experiment: Cytotoxicity against human OVCAR3 cells after 48 hrs by sulforhodamine B assay; format: functional; conditions: OVCAR-3, 48 h
[18] = test system: UACC-62; experiment: Cytotoxicity against human UACC62 cells after 48 hrs by sulforhodamine B assay; format: functional; conditions: UACC-62, 48 h
[19] = test system: SK-MEL-28; experiment: Cytotoxicity against human SK-MEL-28 cells after 48 hrs by sulforhodamine B assay; format: functional; conditions: SK-MEL-28, 48 h
[20] = test system: SK-MEL-2; experiment: Cytotoxicity against human SK-MEL-2 cells after 48 hrs by sulforhodamine B assay; format: functional; conditions: SK-MEL-2, 48 h
[21] = test system: MDA-MB-435; experiment: Cytotoxicity against human MDA-MB-435 cells after 48 hrs by sulforhodamine B assay; format: functional; conditions: MDA-MB-435, 48 h
[22] = test system: M14; experiment: Cytotoxicity against human M14 cells after 48 hrs by sulforhodamine B assay; format: functional; conditions: M14, 48 h
[23] = test system: KM12; experiment: Cytotoxicity against human KM12 cells after 48 hrs by sulforhodamine B assay; format: functional; conditions: KM12, 48 h
[24] = test system: HCT-15; experiment: Cytotoxicity against human HCT15 cells after 48 hrs by sulforhodamine B assay; format: functional; conditions: HCT-15, 48 h
[25] = test system: HCT-116; experiment: Cytotoxicity against human HCT116 cells after 48 hrs by sulforhodamine B assay; format: functional; conditions: HCT-116, 48 h
[26] = test system: NCI-H522; experiment: Cytotoxicity against human NCI-H522 cells after 48 hrs by sulforhodamine B assay; format: functional; conditions: NCI-H522, 48 h
[27] = test system: COLO 205; experiment: Cytotoxicity against human COLO205 cells after 48 hrs by sulforhodamine B assay; format: functional; conditions: COLO 205, 48 h
[28] = test system: NCI-H460; experiment: Cytotoxicity against human NCI-H460 cells after 48 hrs by sulforhodamine B assay; format: functional; conditions: NCI-H460, 48 h
[29] = test system: EKVX; experiment: Cytotoxicity against human EKVX cells after 48 hrs by sulforhodamine B assay; format: functional
[30] = test system: NCI-H322M; experiment: Cytotoxicity against human NCI-H322M cells after 48 hrs by sulforhodamine B assay; format: functional
[31] = test system: A549; experiment: Cytotoxicity against human A549/ATCC cells after 48 hrs by sulforhodamine B assay; format: functional; conditions: A549, 48 h
[32] = test system: K562; experiment: Cytotoxicity against human K562 cells after 48 hrs by sulforhodamine B assay; format: functional; conditions: K562, 48 h
[33] = test system: CCRF-CEM; experiment: Cytotoxicity against human CCRF-CEM cells after 48 hrs by sulforhodamine B assay; format: functional
[34] = test system: HL-60(TB); experiment: Cytotoxicity against human HL-60(TB) cells after 48 hrs by sulforhodamine B assay; format: functional; conditions: HL-60, 48 h
[35] = Inhibition of bovine brain tubulin polymerization after 30 mins by turbidimetry analysis; set-up: species or system Bos taurus
How it was run: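 Lyophilized bovine brain tubulin (97%) reconstituted to 5 mg/mL in 80 mM PIPES pH 6.9, 2 mM MgCl₂, 0.5 mM EGTA, 1.0 mM GTP and 5% glycerol. Compound in DMSO was added to this solution in a quartz cuvette at 0 °C. Assembly was followed as the rise in absorbance at 340 nm at 37 °C. IC₅₀ is the molar concentration halving the extent of assembly after 30 min.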

[36] = test system: SF-268; experiment: Cytotoxicity against human SF268 cells after 48 hrs by sulforhodamine B assay; format: functional; conditions: SF-268, 48 h
[37] = test system: HCC 2998; experiment: Cytotoxicity against human HCC2998 cells after 48 hrs by sulforhodamine B assay; format: functional; conditions: HCC 2998, 48 h
[38] = test system: HT-29; experiment: Cytotoxicity against human HT29 cells after 48 hrs by sulforhodamine B assay; format: functional; conditions: HT-29, 48 h
[39] = test system: A549; experiment: Cytotoxicity against human A549 cells after 48 hrs by sulforhodamine B assay; format: functional; conditions: A549, 48 h
[40] = test system: HL-60; experiment: Cytotoxicity against human HL60 cells after 48 hrs by sulforhodamine B assay; format: functional; conditions: HL-60, 48 h

`COc1ccc(C(=O)c2cc(OC)c(O)c(OC)c2)cc1OC` gave a GI50 [1] of 1970 nM, a GI50 [2] of 4920 nM and a GI50 [3] of 4790 nM. For the same compound, the GI50 [4] was 433 nM, the GI50 [5] was 2960 nM and the GI50 [6] was 2080 nM. It also gave a GI50 [7] of 4490 nM, a GI50 [8] of 2160 nM and a GI50 [9] of 6680 nM. For the same compound, the GI50 [10] was 1880 nM, the GI50 [11] was 3010 nM and the GI50 [12] was 3360 nM. The GI50 [13] was 2200 nM, the GI50 [14] was 854 nM and the GI50 [15] was 12900 nM. The GI50 [16] was > 100000 nM, the GI50 [17] was 2330 nM and the GI50 [18] was 8410 nM. The GI50 [19] was 9460 nM, the GI50 [20] was 5290 nM and the GI50 [21] was 273 nM. It also gave a GI50 [22] of 902 nM, a GI50 [23] of 1090 nM and a GI50 [24] of 2070 nM. The GI50 [25] was 2500 nM, the GI50 [26] was 3640 nM and the GI50 [27] was 14200 nM. For the same compound, the GI50 [28] was 3440 nM, the GI50 [29] was > 100000 nM and the GI50 [30] was 3440 nM. The GI50 [31] was 59100 nM, the GI50 [32] was 666 nM and the GI50 [33] was 4050 nM. For the same compound, the GI50 [34] was 1250 nM and the pIC50 [35] was < 4.00.
`COc1cc(C(=O)c2ccc(OC)c(O)c2OC)cc(OC)c1O` showed a GI50 [1] of 864 nM, a GI50 [2] of 358 nM and a GI50 [3] of 2160 nM. For the same compound, the GI50 [4] was 1010 nM, the GI50 [5] was 611 nM and the GI50 [6] was 1400 nM. The GI50 [36] was 4250 nM, the GI50 [7] was 818 nM and the GI50 [8] was 16600 nM. The GI50 [9] was 13700 nM, the GI50 [10] was 755 nM and the GI50 [11] was 1900 nM. It also gave a GI50 [12] of 1700 nM, a GI50 [13] of 912 nM and a GI50 [14] of 515 nM. The GI50 [15] was 4920 nM, the GI50 [16] was 100000 nM and the GI50 [17] was 363 nM. For the same compound, the GI50 [18] was 5010 nM, the GI50 [19] was 100000 nM and the GI50 [20] was 100000 nM. It also gave a GI50 [21] of 282 nM, a GI50 [22] of 455 nM and a GI50 [23] of 409 nM. For the same compound, the GI50 [24] was 611 nM, the GI50 [25] was 1410 nM and the GI50 [37] was 2890 nM. It also gave a GI50 [26] of 290 nM, a GI50 [27] of 4830 nM and a GI50 [28] of 1970 nM. For the same compound, the GI50 [29] was 4760 nM, the GI50 [30] was 4990 nM and the GI50 [31] was 3470 nM. The GI50 [32] was 153 nM, the GI50 [33] was 896 nM and the GI50 [34] was 364 nM. It also gave a pIC50 [35] of 4.83.
Compound `COc1cc(C(=O)c2ccc3c(c2)oc(=O)n3S(C)(=O)=O)cc(OC)c1OC` has a GI50 [1] of 2820 nM, a GI50 [2] of 3160 nM and a GI50 [3] of 4850 nM. For the same compound, the GI50 [4] was 4430 nM, the GI50 [5] was 2360 nM and the GI50 [6] was 1610 nM. For the same compound, the GI50 [36] was 7950 nM, the GI50 [7] was 3040 nM and the GI50 [8] was 6810 nM. The GI50 [9] was 7790 nM, the GI50 [10] was 4630 nM and the GI50 [11] was 2640 nM. It also gave a GI50 [12] of 3110 nM, a GI50 [13] of 2840 nM and a GI50 [14] of 2030 nM. For the same compound, the GI50 [15] was 5770 nM, the GI50 [16] was 22300 nM and the GI50 [17] was 1560 nM. It also gave a GI50 [18] of 5300 nM, a GI50 [19] of 11300 nM and a GI50 [20] of 5110 nM. It also gave a GI50 [21] of 289 nM, a GI50 [22] of 1360 nM and a GI50 [23] of 1150 nM. The GI50 [24] was 2000 nM, the GI50 [25] was 2310 nM and the GI50 [37] was 6750 nM. For the same compound, the GI50 [26] was 2340 nM, the GI50 [27] was 2500 nM and the GI50 [28] was 2640 nM. The GI50 [29] was 4580 nM, the GI50 [30] was 5380 nM and the GI50 [31] was 4680 nM. For the same compound, the GI50 [32] was 588 nM, the GI50 [33] was 3350 nM and the GI50 [34] was 2520 nM. For the same compound, the pIC50 [35] was < 4.00.
Work on `COc1ccc(C(=O)c2cc(OC)c(OC)c(OC)c2)c(O)c1O` [HYDROXYPHENSTATIN] yielded a GI50 [6] of 120 nM, a GI50 [7] of 144 nM and a pIC50 [35] of 6.10.
In the case of `COc1ccc(C(=O)c2cc(OC)c(OC)c(OC)c2)c(OC)c1NC(C)=O`, the GI50 [38] was 4330 nM, the GI50 [39] was 4620 nM and the GI50 [40] was 3530 nM. It also gave a GI50 [4] of 9600 nM, a GI50 [6] of 293 nM and a GI50 [7] of 292 nM. For the same compound, the GI50 [12] was 85.5 nM, the GI50 [17] was 3300 nM and the pIC50 [35] was < 4.30.
With `COc1ccc(/C=C/c2cc(OC)c(OC)c(OC)c2)c(O)c1O` the GI50 [7] was 512 nM and the pIC50 [35] was 5.72.
In the case of `COc1ccc(C(=O)c2cc(OC)c(OC)c(OC)c2)c(N)c1`, the GI50 [38] was 42 nM, the GI50 [4] was 23 nM and the GI50 [7] was 36 nM. For the same compound, the pIC50 [35] was 6.40.
Work on `COc1ccc(C(=O)c2cc(OC)c(OC)c(OC)c2)cc1N` yielded a GI50 [38] of 33 nM, a GI50 [39] of 57 nM and a GI50 [40] of 30 nM. It also gave a pIC50 [35] of 5.82.
For `COc1ccc(C(=O)c2cc(OC)c(OC)c(OC)c2)c(OC)c1N`, the GI50 [38] was 32.3 nM, the GI50 [39] was 39 nM and the GI50 [40] was 33.1 nM. It also gave a GI50 [4] of 10.6 nM, a GI50 [6] of 19.9 nM and a GI50 [7] of 27.4 nM. The GI50 [12] was 22.1 nM, the GI50 [17] was 20.2 nM and the GI50 [21] was < 10000 nM. For the same compound, the pIC50 [35] was 5.00.
